The text below walks through data of ChEMBL document CHEMBL4145605, “Evodialones A and B: Polyprenylated Acylcyclopentanone Racemates with a 3-Ethyl-1,1-diisopentyl-4-methylcyclopentane Skeleton from Evodia lepta” (2018).

Usually MIC stands for the least concentration at which growth counts as inhibited. High values mean a need for much substance, low ones inhibition by little substance.

Assay type in all cases: functional
One assay relates to Nakaseomyces glabratus. The experiment in a line: Antifungal activity against Candida glabrata ATCC 2001 measured after 48 hrs by turbidimetric method. Conditions: CBS 138, 48 h. The gist of the method: (§1)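 In vitro panel of four Gram-positive bacteria, three Gram-negative bacteria and six fungal strains. Activity is reported as MIC in μM. Culture and assay protocols follow an earlier method, with details in the Supporting Information.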

The next assay has as its system Enterobacter cloacae. In words: Antibacterial activity against Enterobacter cloacae ATCC 700323 measured after 16 hrs by turbidimetric method. The note with it: ATCC 700323, 16 h. In outline:
as §1

A further assay concerns Candida parapsilosis. The experiment in a line: Antifungal activity against Candida parapsilosis ATCC 22019 measured after 48 hrs by turbidimetric method. Conditions: Lodderomyces parapsilosis, ATCC 22019, 48 h. The gist of the method:
as §1

For another assay, the system named is Clavispora lusitaniae. In words: Antifungal activity against Candida lusitaniae ATCC 34449 measured after 48 hrs by turbidimetric method. Conditions: ATCC 34449, 48 h. The gist of the method:
as §1

The subject of assay [1] is Meyerozyma guilliermondii. In words: Antifungal activity against Candida guilliermondii ATCC 6260 measured after 48 hrs by turbidimetric method. The note with it: ATCC 6260, 48 h. In outline: as §1
The next assay concerns Staphylococcus aureus. In words: Antibacterial activity against Staphylococcus aureus ATCC 25923 measured after 16 hrs by turbidimetric method. Conditions: ATCC 25923, 16 h. The gist of the method:
as §1

Another assay concerns Pichia kudriavzevii. The experiment in a line: Antifungal activity against Candida krusei ATCC 6258 measured after 48 hrs by turbidimetric method. Conditions: ATCC 6258, 48 h. In outline:
as §1

The subject of another assay is Candida albicans. The experiment in a line: Antifungal activity against Candida albicans ATCC 60193 measured after 48 hrs by turbidimetric method. Conditions: ATCC 60193, 48 h. The gist of the method: as §1
For another assay, the system named is Escherichia coli. In words: Antibacterial activity against Escherichia coli ATCC 25922 measured after 16 hrs by turbidimetric method. The note with it: ATCC 25922, 16 h. The gist of the method: as §1
In assay [2] the test system is Staphylococcus epidermidis. In words: Antibacterial activity against Staphylococcus epidermidis ATCC 12228 measured after 16 hrs by turbidimetric method. Conditions: ATCC 12228, 16 h. The gist of the method:
as §1

Another assay deals with Klebsiella pneumoniae. In words: Antibacterial activity against Klebsiella pneumoniae ATCC 700603 measured after 16 hrs by turbidimetric method. Conditions: Klebsiella pneumoniae, 700603, 16 h. In outline:
as §1

A further assay concerns Bacillus subtilis. The experiment in a line: Antibacterial activity against Bacillus subtilis ATCC 21332 measured after 16 hrs by turbidimetric method. The note with it: ATCC 21332, 16 h. In outline: as §1
Another assay deals with Enterococcus faecalis. The experiment in a line: Antibacterial activity against Enterococcus faecalis ATCC 29212 measured after 16 hrs by turbidimetric method. The note with it: ATCC 29212, 16 h. The gist of the method:
as §1

Values after ≈ are worked out from the molar mass of the structure shown.

For the compound `COC(=O)[C@@]1(O)C(=O)[C@@]2(CC=C(C)C)C[C@H](O)C(C)(C)OC2=C1C(C)=O`, the MIC against Nakaseomyces glabratus was 34.2 µM (≈ 12.5 µg/mL); in the assay on Enterobacter cloacae, over 200 µM; against Candida parapsilosis, 17.1 µM (≈ 6.27 µg/mL); against Clavispora lusitaniae, 68.3 µM (≈ 25 µg/mL); in assay [1], 34.2 µM (≈ 12.5 µg/mL); against Staphylococcus aureus, over 200 µM. Besides, the minimum inhibitory concentration (MIC) against Pichia kudriavzevii is 137 µM (≈ 50.1 µg/mL); in the assay on Candida albicans, 137 µM (≈ 50.1 µg/mL); against Escherichia coli, over 200 µM; in assay [2], over 200 µM; with Klebsiella pneumoniae it was over 200 µM; in the assay on Bacillus subtilis, over 200 µM. The same compound displayed a minimal inhibitory concentration (MIC) with Enterococcus faecalis of over 200 µM.

Take `COC(=O)[C@@]1(O)C(=O)[C@@]2(CC=C(C)C)C[C@@H](O)C(C)(C)OC2=C1C(C)=O`: the MIC (with Nakaseomyces glabratus; in the assay with Enterobacter cloacae; with Candida parapsilosis; with Clavispora lusitaniae; in assay [1]; against Staphylococcus aureus) was over 200 µM throughout. Moreover, the MIC (in the assay on Pichia kudriavzevii; in the assay on Candida albicans; in the assay with Escherichia coli; in assay [2]; with Klebsiella pneumoniae; against Bacillus subtilis) was over 200 µM throughout. Also, the minimum inhibitory concentration (MIC) against Enterococcus faecalis was over 200 µM.

As to `COC(=O)[C@]1(O)C(=O)[C@]2(CC=C(C)C)C[C@@H](O)C(C)(C)OC2=C1C(C)=O`, the minimal inhibitory concentration (MIC) in the assay with Nakaseomyces glabratus was 34.2 µM (≈ 12.5 µg/mL); in the assay on Enterobacter cloacae, over 200 µM; in the assay on Candida parapsilosis, 17.1 µM (≈ 6.27 µg/mL); with Clavispora lusitaniae it was 68.3 µM (≈ 25 µg/mL); in assay [1] it was 68.3 µM (≈ 25 µg/mL); in the assay with Staphylococcus aureus, over 200 µM. The minimum inhibitory concentration (MIC) against Pichia kudriavzevii is 137 µM (≈ 50.1 µg/mL); in the assay with Candida albicans, 137 µM (≈ 50.1 µg/mL); in the assay on Escherichia coli it was over 200 µM; in assay [2] it was over 200 µM; against Klebsiella pneumoniae, over 200 µM; in the assay with Bacillus subtilis it was over 200 µM. The compound also showed a minimal inhibitory concentration (MIC) in the assay on Enterococcus faecalis of over 200 µM.

With `C[C@@H]1[C@H](O)[C@@H](C)/C=C/C=C/C=C/C=C/C=C/C=C/C=C/[C@H](O[C@@H]2O[C@H](C)[C@@H](O)[C@H](N)[C@@H]2O)C[C@@H]2O[C@](O)(C[C@@H](O)C[C@@H](O)[C@H](O)CC[C@@H](O)C[C@@H](O)CC(=O)O[C@H]1C)C[C@H](O)[C@H]2C(=O)O` [AMPHOTERICIN B], the minimal inhibitory concentration (MIC) in the assay on Nakaseomyces glabratus was under 0.5 µM; in the assay with Candida parapsilosis, under 0.5 µM; in the assay with Clavispora lusitaniae it was 8.7 µM (≈ 8.04 µg/mL); in assay [1], under 0.5 µM; in the assay with Pichia kudriavzevii, under 0.5 µM; in the assay on Candida albicans it was under 0.5 µM.
